Source: PubChem (The Scripps Research Institute Molecular Screening Center)
DNA FID counter – displaces DNA intercalator in HCV helicase counter-screen | inhibition, % at 7.9 µM | DNA fluorescent intercalator displacement, fluorescence | 290,000 tested, 0.17% active | AID 1845; in the data active = inhibition above about 37%;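 note: 0% = vehicle and 100% = reference compound; higher means more ethidium bromide displaced from hairpin DNA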
IMP-1 inh-1 – blocks Pseudomonas aeruginosa IMP-1 metallo-beta-lactamase. purified IMP-1, nitrocefin hydrolysis, epi-absorbance fluorescence. inhibition, % at 5.6 µM. 290,000 tested, 0.45% active;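 active = inhibition above the mean plus 3 SD of all compounds in the same screening run, cut at about 4.5% in these data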;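 note: 0% = IMP-1 with DMSO and 100% = DMSO wells lacking enzyme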
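Assay system: purified recombinant IMP-1 beta-lactamase. Input: IMP-1 0.2 nM before substrate addition. Buffer or medium: Zinc- and detergent-supplemented HEPES buffer, pH 7.1. Schedule: 25 °C, 15 min preincubation, 25 min reaction. Signal: Epi-absorbance fluorescence, 480 nm excitation, 530 nm emission. Evaluation: percent inhibition from optical density relative to buffer-blank wells.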
VIM-2 inhibitor – blocks Pseudomonas aeruginosa VIM-2 metallo-beta-lactamase | inhibition, % at 5.6 µM | purified VIM-2, nitrocefin hydrolysis, epi-absorbance fluorescence | 290,000 tested, 0.89% active;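 active = inhibition above the mean of all tested compounds plus 3 SD, cutoff set per screening run, cut at about 7.5% in these data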;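 note: red hydrolysis product quenches plate fluorescence so inhibitors raise well fluorescence; 0% = enzyme with DMSO and 100% = DMSO without enzyme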
HCV core dimer – HCV core protein dimerization inhibition; inhibition, % at 5 µM; 300,000 tested, 0.33% active; TR-FRET GST/Flag-core106 dimerization, 1536-well;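 active = inhibition above the mean of all tested compounds plus 3 SD, set per screening campaign, cut at about 45% in these data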
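Assay system – GST-tagged and Flag-tagged HCV core protein residues 1-106 · Quantity – core106 proteins, GST 13.5 nM and Flag 17 nM · Benchmarks – unlabelled core106 and no-GST-core106 wells · Read-out basis – percent inhibition of core106 dimerization signal · Detection – time-resolved FRET, ex 340 nm, em 617 and 671 nm · Schedule – 4 h at 22.5 °C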
IMP-1 inh-2 – blocks IMP-1 metallo-beta-lactamase in VIM-2 selectivity screen | inhibition, % at 5.6 µM | shares compounds with VIM-2 inhibitor | 1,300 tested, under 10 active | purified IMP-1, nitrocefin hydrolysis, epi-absorbance fluorescence; call rule not given here;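 note: 0% = enzyme with vehicle and 100% = vehicle without enzyme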
VIM-2 FRET inh – VIM-2 FRET inhibition, artifact counter-screen; shares compounds with VIM-2 inhibitor; purified VIM-2, CCF2 FRET substrate hydrolysis; inhibition, % at 5.6 µM; 1,300 tested, 23% active;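 active = inhibition above the mean of all tested compounds plus 3 SD, cut at about 19% in these data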;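 note: 0% = VIM-2 plus DMSO and 100% = no enzyme wells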
TEM-1 counter-1 – blocks E. coli TEM-1 beta-lactamase in VIM-2 selectivity screen; shares compounds with VIM-2 inhibitor; Purified TEM-1, nitrocefin hydrolysis, epi-absorbance fluorescence; 1,300 tested, 3% active; AID 1866; inhibition, % at 5.6 µM;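 active = inhibition above that campaign's mean inhibition plus 3 SD, cut at about 0.46% in these data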;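 note: 0% = TEM-1 with DMSO and 100% = TEM-1 with 100 µM potassium clavulanate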
Target sequence (P62593 whole entry, looked up): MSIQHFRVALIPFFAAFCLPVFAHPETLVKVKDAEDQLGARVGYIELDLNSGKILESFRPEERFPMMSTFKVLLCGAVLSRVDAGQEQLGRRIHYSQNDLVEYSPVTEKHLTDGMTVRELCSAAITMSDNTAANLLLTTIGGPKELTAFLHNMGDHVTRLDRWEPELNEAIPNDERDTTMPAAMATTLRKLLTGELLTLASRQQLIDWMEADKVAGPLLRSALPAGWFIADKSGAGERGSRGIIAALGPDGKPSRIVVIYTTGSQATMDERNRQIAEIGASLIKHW
VIM-2 inh conf – confirmation of P. aeruginosa VIM-2 metallo-beta-lactamase inhibitors; shares compounds with VIM-2 inhibitor; 1,300 tested, 96% active; purified VIM-2, nitrocefin hydrolysis, epi-absorbance; inhibition, % at 5.6 µM;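 active = inhibition of the VIM-2 beta-lactamase enzyme above about 11% from the earlier first-round screen, limit read from the data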;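 note: 0% = VIM-2 with DMSO and 100% = buffer wells without enzyme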
VIM-2 confirm – VIM-2 inhibition, confirmation assay. shares compounds with IMP-1 inh-1. purified VIM-2 enzyme, nitrocefin absorbance. inhibition, % at 5.6 µM. 200 tested, 73% active; in the data active = inhibition above about 8%;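 note: 0% = enzyme with vehicle and 100% = no enzyme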
TEM-1 counter-2 – blocks E. coli TEM-1 beta-lactamase, VIM-2 IMP-1 counter-screen | shares compounds with IMP-1 inh-1 | nitrocefin absorbance inhibition | inhibition, % at 5.6 µM | 200 tested, 50% active; in the data active = inhibition above about 0.66%
IMP-1 confirm – confirmation of P. aeruginosa IMP-1 metallo-beta-lactamase inhibitors. 200 tested, 60% active. inhibition, % at 5.6 µM. purified IMP-1 enzyme, absorbance substrate hydrolysis. shares compounds with IMP-1 inh-1; in the data active = inhibition above about 4.9%;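 note: 0% = enzyme with vehicle and 100% = vehicle without enzyme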
* hit, by the source's call; / = not tested or not shown. Hits are enriched below; roughly 1.6% of the tested compounds scored in any of these assays.

SMILES	DNA FID counter	IMP-1 inh-1	VIM-2 inhibitor	HCV core dimer	IMP-1 inh-2	VIM-2 FRET inh	TEM-1 counter-1	VIM-2 inh conf	others
Cc1ccc(NC(=O)C2C(c3ccccc3)C=CC(c3ccccc3)C2C(=O)O)cc1 (configuration not stated)	-30	85*	46*	-8	/	/	/	/	VIM-2 confirm=7;TEM-1 counter-2=-4;IMP-1 confirm=61*
Nc1nc(/C=C/c2cccnc2)nc(-c2ccccc2O)n1	-1	-1	23*	5	-3	-4	-7	60*
NC(=O)N=Nc1c2[nH]c3ccccc3nc-2c2ccccc12	-10	-3	21*	-4	0	-3	-3	38*
O=C(CSc1nnc(-c2cccs2)n1CC1CCCO1)N1CCCC1 (configuration not stated)	-5	-2	-2	14	/	/	/	/
CCCCc1cc(=O)oc2cc(O)cc(O)c12	3	0	3	0	/	/	/	/
CCN1C(=O)c2cccc3c(N)ccc(c23)C1=O	-5	43*	48*	-13	/	/	/	/	VIM-2 confirm=45*;TEM-1 counter-2=51*;IMP-1 confirm=35*
COc1ccc2nc(SCC(=O)N3CCN(c4ccc(F)cc4)CC3)c(C#N)cc2c1	-8	-2	15*	10	-4	13	-6	42*
CCOC(=O)COc1ccc2c(C#N)c3ccccn3c2c1	7	0	1	/	/	/	/	/
Cc1cc(C)c2nc(-c3ccccn3)cc(C(=O)Nc3ccc(S(=O)(=O)Nc4cc(C)on4)cc3)c2c1	-14	0	-2	37	/	/	/	/
COc1cc(OC)c(C(=O)Nc2ccncc2)cc1OC	-3	0	1	-1	/	/	/	/
Cn1c(C(=O)N2CCCC2)cc2c(=O)n(C)c3ccccc3c21	-17	-3	5	/	/	/	/	/
COc1ccc(NC(=O)NS(=O)(=O)c2ccc(C)cc2)cn1	-1	12*	16*	/	/	/	/	/	VIM-2 confirm=0;TEM-1 counter-2=-2;IMP-1 confirm=-3
Cc1ccc(NC(=O)CSc2nnc(-c3ccccn3)n2N)cc1F	-5	-2	-3	-1	/	/	/	/
Cc1ccc(S(=O)(=O)n2[nH]c(=O)cc2NC(=O)c2cccs2)cc1	-27	0	70*	-8	-4	91*	-6	84*
CCN(CC)CCCNc1cc(C(F)(F)F)c(C#N)c2nc3ccccc3n12	-4	-1	29*	-17	-2	-5	-2	41*
CCCCC(=O)Nc1nc(C)c(-c2csc(Nc3cc(OC)ccc3OC)n2)s1	2	-2	-3	-11	/	/	/	/
COc1cccc(/C=C2\SC(=S)N(C(C(=O)O)c3ccccc3)C2=O)c1OC (configuration not stated)	-13	1	32*	3	-2	26*	-6	18*
O=C(COc1ccccc1)N/N=C/c1ccc([N+](=O)[O-])o1	-13	-3	1	0	/	/	/	/
CCN(CC)c1ccc(/C=C(\C#N)C(=O)NCc2ccco2)cc1	-19	5.3*	18*	-10	/	/	/	/	VIM-2 confirm=-3;TEM-1 counter-2=-6;IMP-1 confirm=-4
COCCn1c(N2CCN(c3ccc(OC)cc3)CC2)nc2c1c(=O)n(C)c(=O)n2C	-38	-4	-4	-1	/	/	/	/
Cc1nn(C)c(C)c1N1C(=O)c2cccc3c(N)ccc(c23)C1=O	-12	35*	31*	-6	/	/	/	/	VIM-2 confirm=42*;TEM-1 counter-2=55*;IMP-1 confirm=38*
COc1ccccc1-c1n[nH]c(=S)n1Cc1ccco1	-5	-4	16*	0	-3	47*	-7	29*
COc1ccc(NC(=O)CN(C)C(=O)CCC2CCCC2)cc1	-23	-4	0	/	/	/	/	/
O=C1NC(=Nc2ccc(O)cc2)S/C1=C\C=C\c1ccco1	-11	-2	-4	18	/	/	/	/
